Test results as given in ChEMBL document CHEMBL1275585, “Combined antibacterial and anti-inflammatory activity of a cationic disubstituted dexamethasone-spermine conjugate” (Antimicrob Agents Chemother, 2010).
Values after ≈ are worked out from the molar mass of the structure shown. Active and inactive are the calls of the source. The calls are words filed in the database; no cut-off is given here.

Columns and labels:
Staphylococcus aureus [1] = test: Antibacterial activity against macrolide-lincosamide-streptogramin B-negative, beta-lactamase-positive, methicillin-susceptible Staphylococcus aureus ATCC 29213; type: functional
Staphylococcus aureus [2] = test: Antibacterial activity against macrolide-lincosamide-streptogramin B-positive, beta-lactamase-positive, methicillin-resistant Staphylococcus aureus ATCC 43300; type: functional
Summary of the method: (§1)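 MIC by broth dilution in Mueller-Hinton broth, inoculum 8 × 10^5 CFU/ml. Strains were typed for beta-lactamase with cefinase, for methicillin susceptibility by Etest, and for macrolide-lincosamide-streptogramin B by disc diffusion on MHA at 0.5 McFarland.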

Staphylococcus aureus [3] = test: Antibacterial activity against macrolide-lincosamide-streptogramin B-negative, beta-lactamase-positive, methicillin-susceptible Staphylococcus aureus isolate 3; type: functional
Staphylococcus aureus [4] = test: Antibacterial activity against macrolide-lincosamide-streptogramin B-negative, beta-lactamase-positive, methicillin-susceptible Staphylococcus aureus isolate 4; type: functional
Staphylococcus aureus [5] = test: Antibacterial activity against macrolide-lincosamide-streptogramin B-negative, beta-lactamase-positive, methicillin-susceptible Staphylococcus aureus isolate 5; type: functional
Staphylococcus aureus [6] = test: Antibacterial activity against macrolide-lincosamide-streptogramin B-positive, beta-lactamase-positive, methicillin-resistant Staphylococcus aureus isolate 6; type: functional; summary of the method: as §1
Staphylococcus aureus [7] = test: Antibacterial activity against macrolide-lincosamide-streptogramin B-negative, beta-lactamase-positive, methicillin-susceptible Staphylococcus aureus ATCC 29213 in presence of clavulanic acid; type: functional
Summary of the method: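 Amoxicillin/clavulanic acid MIC against S. aureus measured alone and together with sublethal D2S concentrations.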

[8] = Cytotoxicity against human neutrophil assessed as effect on cell viability up to 20 uM after 12 hrs by microscopy; type: cell-based
Summary of the method: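 Freshly isolated human blood neutrophils incubated with D2S up to 20 µM for 12 h. Viability scored by manual trypan blue exclusion.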

Pseudomonas aeruginosa = test: Bactericidal activity against kanamycin-resistant Pseudomonas aeruginosa PAO1 up to 50 uM after 1 hr by time-kill assay

SMILES	MIC (Staphylococcus aureus [1])	MIC (Staphylococcus aureus [2])	MIC (Staphylococcus aureus [3])	MIC (Staphylococcus aureus [4])	MIC (Staphylococcus aureus [5])	MIC (Staphylococcus aureus [6])	MIC (Staphylococcus aureus [7])	Activity [8]	Activity (Pseudomonas aeruginosa)
NCC[C@H](O)C(=O)N[C@@H]1C[C@H](N)[C@@H](O[C@H]2O[C@H](CN)[C@@H](O)[C@H](O)[C@H]2O)[C@H](O)[C@H]1O[C@H]1O[C@H](CO)[C@@H](O)[C@H](N)[C@H]1O [AMIKACIN]	1.6 mg/L (≈ 2.73 µM)	25 mg/L (≈ 42.7 µM)	1.6 mg/L (≈ 2.73 µM)	3.2 mg/L (≈ 5.46 µM)	1.6 mg/L (≈ 2.73 µM)	25 mg/L (≈ 42.7 µM)			
CC[C@H]1OC(=O)[C@H](C)[C@@H](O[C@H]2C[C@@](C)(OC)[C@@H](O)[C@H](C)O2)[C@H](C)[C@@H](O[C@@H]2O[C@H](C)C[C@H](N(C)C)[C@H]2O)[C@](C)(O)C[C@@H](C)C(=O)[C@H](C)[C@@H](O)[C@]1(C)O [ERYTHROMYCIN]	0.4 mg/L (≈ 0.545 µM)	400 mg/L (≈ 545 µM)	0.2 mg/L (≈ 0.273 µM)	0.4 mg/L (≈ 0.545 µM)	0.2 mg/L (≈ 0.273 µM)	400 mg/L (≈ 545 µM)			
CN(C)[C@@H]1C(O)=C(C(N)=O)C(=O)[C@@]2(O)C(O)=C3C(=O)c4c(O)cccc4[C@@](C)(O)[C@H]3C[C@@H]12 [TETRACYCLINE]	1.25 mg/L (≈ 2.81 µM)	0.625 mg/L (≈ 1.41 µM)	1.25 mg/L (≈ 2.81 µM)	1.25 mg/L (≈ 2.81 µM)	40 mg/L (≈ 90 µM)	20 mg/L (≈ 45 µM)			
CC1(C)S[C@@H]2[C@H](NC(=O)[C@H](N)c3ccc(O)cc3)C(=O)N2[C@H]1C(=O)O [AMOXICILLIN]		12.5 mg/L (≈ 34.2 µM)	0.2 mg/L (≈ 0.547 µM)	1.6 mg/L (≈ 4.38 µM)	3.2 mg/L (≈ 8.76 µM)	12.5 mg/L (≈ 34.2 µM)	0.4 mg/L		
C[C@@H]1C[C@H]2[C@@H]3CCC4=CC(=O)C=C[C@]4(C)[C@@]3(F)[C@@H](O)C[C@]2(C)[C@@]1(O)C(=O)CO [DEXAMETHASONE]								Non-toxic	inactive
